According to the M2OR odorant receptor database:
Where a chain is given by its changes, count along the chain named.

Tests used:
Conditions in all cases: stereoisomer not certain
OR5K3 (Homo sapiens) = biological target: T1, OR5K3 (Homo sapiens) (UniProt A6NET4)
T1 sequence (whole entry): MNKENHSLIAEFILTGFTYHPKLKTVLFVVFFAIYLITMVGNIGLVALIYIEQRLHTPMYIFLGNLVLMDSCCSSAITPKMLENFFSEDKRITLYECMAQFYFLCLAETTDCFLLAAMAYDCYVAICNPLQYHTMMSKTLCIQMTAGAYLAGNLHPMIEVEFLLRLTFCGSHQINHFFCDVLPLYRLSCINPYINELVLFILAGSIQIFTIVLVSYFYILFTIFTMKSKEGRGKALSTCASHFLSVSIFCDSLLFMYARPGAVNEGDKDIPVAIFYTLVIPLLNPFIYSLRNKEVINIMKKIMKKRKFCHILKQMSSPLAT
Summary of the method: (§1)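 Transient luciferase assays in mammalian cell lines were common, though methods varied by source. The values come from published papers and their supplementary material, with extra details from the original authors when needed. Responsive refers to a measured signal the original authors judged statistically different from baseline, and non-responsive (inactive) to the remainder.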

OR5K4 (Homo sapiens) = biological target: T2, OR5K4 (Homo sapiens) (UniProt A6NMS3)
T2 sequence (whole entry): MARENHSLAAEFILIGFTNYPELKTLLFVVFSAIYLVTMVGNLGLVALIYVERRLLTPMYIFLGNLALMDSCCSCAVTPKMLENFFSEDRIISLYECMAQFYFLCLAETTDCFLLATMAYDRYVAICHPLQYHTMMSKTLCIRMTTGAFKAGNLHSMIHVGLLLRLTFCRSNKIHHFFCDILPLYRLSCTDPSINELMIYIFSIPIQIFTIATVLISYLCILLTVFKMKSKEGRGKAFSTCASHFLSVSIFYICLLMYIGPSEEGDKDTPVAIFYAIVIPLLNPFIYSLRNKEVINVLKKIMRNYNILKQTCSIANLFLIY
Summary of the method: as §1

OR5L1 (Homo sapiens) = biological target: T3, OR5L1 (Homo sapiens) (UniProt Q8NGL2)
T3 sequence (whole entry): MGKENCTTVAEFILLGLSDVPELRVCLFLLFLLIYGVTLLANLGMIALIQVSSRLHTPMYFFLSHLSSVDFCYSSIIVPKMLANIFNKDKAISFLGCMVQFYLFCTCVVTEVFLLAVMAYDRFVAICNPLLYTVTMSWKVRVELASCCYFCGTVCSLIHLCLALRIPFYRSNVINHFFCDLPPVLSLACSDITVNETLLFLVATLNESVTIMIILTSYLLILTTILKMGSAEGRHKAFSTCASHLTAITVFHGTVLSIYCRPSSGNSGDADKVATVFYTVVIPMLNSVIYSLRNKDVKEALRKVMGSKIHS
Summary of the method: as §1

OR5L2 (Homo sapiens) = biological target: T4, OR5L2 (Homo sapiens) (UniProt Q8NGL0)
T4 sequence (whole entry): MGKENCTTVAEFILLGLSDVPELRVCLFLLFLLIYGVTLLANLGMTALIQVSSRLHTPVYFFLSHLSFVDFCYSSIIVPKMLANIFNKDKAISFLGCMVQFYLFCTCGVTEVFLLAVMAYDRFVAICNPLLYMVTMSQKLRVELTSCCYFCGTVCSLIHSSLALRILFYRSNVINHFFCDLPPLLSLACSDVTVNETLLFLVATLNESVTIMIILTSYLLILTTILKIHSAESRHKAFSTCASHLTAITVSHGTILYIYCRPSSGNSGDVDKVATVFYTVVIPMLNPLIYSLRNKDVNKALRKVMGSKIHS
Summary of the method: as §1

OR5M1 (Homo sapiens) = biological target: T5, OR5M1 (Homo sapiens) (UniProt Q8NGP8)
T5 sequence (whole entry): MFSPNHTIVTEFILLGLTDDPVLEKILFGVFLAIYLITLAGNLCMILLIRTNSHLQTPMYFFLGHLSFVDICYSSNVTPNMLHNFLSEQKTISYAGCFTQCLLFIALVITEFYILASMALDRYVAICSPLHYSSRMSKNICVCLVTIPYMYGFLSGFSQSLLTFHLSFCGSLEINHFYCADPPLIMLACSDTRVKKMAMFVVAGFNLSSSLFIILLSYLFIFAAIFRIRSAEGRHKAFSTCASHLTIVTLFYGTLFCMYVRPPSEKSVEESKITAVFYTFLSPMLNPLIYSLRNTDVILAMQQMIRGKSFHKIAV
Summary of the method: as §1

OR5M1 T295R M301I = test system: T6, OR5M1 T295R M301I
T6 sequence (whole entry): T5 sequence (whole entry) with T295R, M301I
Summary of the method: as §1

OR5M10 (Homo sapiens) = biological target: T7, OR5M10 (Homo sapiens) (UniProt Q6IEU7)
T7 sequence (whole entry): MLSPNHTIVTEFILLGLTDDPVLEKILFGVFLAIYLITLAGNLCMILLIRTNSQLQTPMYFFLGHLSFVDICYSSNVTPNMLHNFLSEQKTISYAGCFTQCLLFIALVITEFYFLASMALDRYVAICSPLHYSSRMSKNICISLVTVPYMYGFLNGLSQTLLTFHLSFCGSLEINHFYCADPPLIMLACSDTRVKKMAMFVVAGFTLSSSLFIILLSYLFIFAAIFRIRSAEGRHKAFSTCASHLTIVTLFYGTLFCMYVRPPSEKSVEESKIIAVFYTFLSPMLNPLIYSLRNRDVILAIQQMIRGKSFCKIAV
Summary of the method: as §1

OR5M11 (Homo sapiens) = biological target: T8, OR5M11 (Homo sapiens) (UniProt Q96RB7)
T8 sequence (whole entry): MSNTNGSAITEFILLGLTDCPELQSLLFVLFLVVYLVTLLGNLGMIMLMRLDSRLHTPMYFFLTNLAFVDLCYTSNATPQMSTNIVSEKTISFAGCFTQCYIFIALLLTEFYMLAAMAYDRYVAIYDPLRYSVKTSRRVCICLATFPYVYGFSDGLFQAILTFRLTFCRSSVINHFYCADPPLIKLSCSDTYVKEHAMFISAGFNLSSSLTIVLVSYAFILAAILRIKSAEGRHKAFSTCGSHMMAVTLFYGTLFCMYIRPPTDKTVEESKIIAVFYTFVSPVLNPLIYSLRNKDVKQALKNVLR
Summary of the method: as §1

OR5M3 (Homo sapiens) = biological target: T9, OR5M3 (Homo sapiens) (UniProt Q8NGP4)
T9 sequence (whole entry): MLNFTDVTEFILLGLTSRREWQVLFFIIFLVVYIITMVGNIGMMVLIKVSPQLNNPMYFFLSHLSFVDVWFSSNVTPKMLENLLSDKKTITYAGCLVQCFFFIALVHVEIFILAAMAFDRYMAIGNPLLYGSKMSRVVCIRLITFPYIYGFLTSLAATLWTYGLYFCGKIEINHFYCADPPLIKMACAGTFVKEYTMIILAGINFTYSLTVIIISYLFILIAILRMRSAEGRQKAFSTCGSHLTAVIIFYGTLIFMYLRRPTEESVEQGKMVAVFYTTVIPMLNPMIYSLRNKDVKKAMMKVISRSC
Summary of the method: as §1

OR5M3 N3Y A156T = test system: T10, OR5M3 N3Y A156T
T10 sequence (whole entry): T9 sequence (whole entry) with N3Y, A156T
Summary of the method: as §1

OR5M8 (Homo sapiens) = biological target: T11, OR5M8 (Homo sapiens) (UniProt Q8NGP6)
T11 sequence (whole entry): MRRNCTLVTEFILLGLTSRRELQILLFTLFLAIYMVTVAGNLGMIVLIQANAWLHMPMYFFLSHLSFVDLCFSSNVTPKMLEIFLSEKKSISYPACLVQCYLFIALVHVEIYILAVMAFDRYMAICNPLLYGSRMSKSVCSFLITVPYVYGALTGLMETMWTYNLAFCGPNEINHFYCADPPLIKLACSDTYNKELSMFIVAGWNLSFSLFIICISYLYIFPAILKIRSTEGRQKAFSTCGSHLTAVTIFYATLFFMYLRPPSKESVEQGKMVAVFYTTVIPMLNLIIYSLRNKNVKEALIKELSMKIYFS
Summary of the method: as §1

OR5M9 (Homo sapiens) = biological target: T12, OR5M9 (Homo sapiens) (UniProt Q8NGP3)
T12 sequence (whole entry): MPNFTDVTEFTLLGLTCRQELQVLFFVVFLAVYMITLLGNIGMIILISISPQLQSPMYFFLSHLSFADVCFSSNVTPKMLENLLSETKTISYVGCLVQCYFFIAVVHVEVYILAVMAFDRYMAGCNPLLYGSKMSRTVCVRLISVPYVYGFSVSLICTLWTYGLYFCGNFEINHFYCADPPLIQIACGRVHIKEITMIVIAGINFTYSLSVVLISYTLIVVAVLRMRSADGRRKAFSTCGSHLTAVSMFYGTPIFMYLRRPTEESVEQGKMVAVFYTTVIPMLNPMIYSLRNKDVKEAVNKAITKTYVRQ
Summary of the method: as §1

OR5MA L2F C311H = test system: T13, OR5MA L2F C311H
T13 sequence (whole entry): T7 sequence (whole entry) with L2F, C311H
Summary of the method: as §1

OR5MA L2F Q54H C311H = test system: T14, OR5MA L2F Q54H C311H
T14 sequence (whole entry): T7 sequence (whole entry) with L2F, Q54H, C311H
Summary of the method: as §1

OR5P2 (Homo sapiens) = biological target: T15, OR5P2 (Homo sapiens) (UniProt Q8WZ92)
T15 sequence (whole entry): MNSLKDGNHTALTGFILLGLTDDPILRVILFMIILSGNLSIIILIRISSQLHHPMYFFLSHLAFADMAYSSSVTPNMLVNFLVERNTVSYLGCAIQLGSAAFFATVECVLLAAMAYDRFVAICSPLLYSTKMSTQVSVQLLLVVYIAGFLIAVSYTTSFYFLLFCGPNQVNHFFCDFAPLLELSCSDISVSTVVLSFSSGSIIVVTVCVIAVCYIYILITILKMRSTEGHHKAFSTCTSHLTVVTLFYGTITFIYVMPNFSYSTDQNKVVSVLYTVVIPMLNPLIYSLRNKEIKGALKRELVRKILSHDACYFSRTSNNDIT
Summary of the method: as §1

OR5P3 (Homo sapiens) = biological target: T16, OR5P3 (Homo sapiens) (UniProt Q8WZ94)
T16 sequence (whole entry): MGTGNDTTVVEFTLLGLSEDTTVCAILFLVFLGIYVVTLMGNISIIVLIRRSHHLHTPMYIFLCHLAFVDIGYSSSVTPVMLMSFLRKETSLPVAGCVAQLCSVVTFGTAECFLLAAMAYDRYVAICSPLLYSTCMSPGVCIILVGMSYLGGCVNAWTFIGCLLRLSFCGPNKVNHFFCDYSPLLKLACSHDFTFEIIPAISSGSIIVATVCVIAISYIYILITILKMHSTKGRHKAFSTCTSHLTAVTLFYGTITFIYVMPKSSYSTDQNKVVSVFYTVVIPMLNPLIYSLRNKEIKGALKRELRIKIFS
Summary of the method: as §1

OR5P3 L301R = test system: T17, OR5P3 L301R
T17 sequence (whole entry): T16 sequence (whole entry) with L301R
Summary of the method: as §1

OR5R1 C122R S128G F184L = test system: T18, OR5R1 C122R S128G F184L
T18 sequence (whole entry): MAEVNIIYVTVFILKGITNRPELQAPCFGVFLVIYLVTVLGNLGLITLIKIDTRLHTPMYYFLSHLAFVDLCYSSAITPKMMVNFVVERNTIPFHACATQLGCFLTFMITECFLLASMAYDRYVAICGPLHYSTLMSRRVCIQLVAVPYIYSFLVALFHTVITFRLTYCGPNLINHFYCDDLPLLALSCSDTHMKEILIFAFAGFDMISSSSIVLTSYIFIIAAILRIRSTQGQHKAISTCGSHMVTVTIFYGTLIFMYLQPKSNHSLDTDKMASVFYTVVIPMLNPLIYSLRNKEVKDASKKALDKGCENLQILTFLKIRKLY
Summary of the method: as §1

OR5T1 (Homo sapiens) = biological target: T19, OR5T1 (Homo sapiens) (UniProt Q8NG75)
T19 sequence (whole entry): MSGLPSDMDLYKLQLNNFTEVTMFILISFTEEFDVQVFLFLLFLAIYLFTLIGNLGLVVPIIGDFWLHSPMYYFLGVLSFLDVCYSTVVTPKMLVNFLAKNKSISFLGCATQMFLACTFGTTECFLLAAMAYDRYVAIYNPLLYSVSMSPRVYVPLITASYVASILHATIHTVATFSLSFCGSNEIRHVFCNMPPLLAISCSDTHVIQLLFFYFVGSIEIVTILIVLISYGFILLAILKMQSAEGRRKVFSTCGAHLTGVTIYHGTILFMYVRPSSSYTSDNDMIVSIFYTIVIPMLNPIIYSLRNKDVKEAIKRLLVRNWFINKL
Summary of the method: as §1

OR5T2 (Homo sapiens) = biological target: T20, OR5T2 (Homo sapiens) (UniProt Q8NGG2)
T20 sequence (whole entry): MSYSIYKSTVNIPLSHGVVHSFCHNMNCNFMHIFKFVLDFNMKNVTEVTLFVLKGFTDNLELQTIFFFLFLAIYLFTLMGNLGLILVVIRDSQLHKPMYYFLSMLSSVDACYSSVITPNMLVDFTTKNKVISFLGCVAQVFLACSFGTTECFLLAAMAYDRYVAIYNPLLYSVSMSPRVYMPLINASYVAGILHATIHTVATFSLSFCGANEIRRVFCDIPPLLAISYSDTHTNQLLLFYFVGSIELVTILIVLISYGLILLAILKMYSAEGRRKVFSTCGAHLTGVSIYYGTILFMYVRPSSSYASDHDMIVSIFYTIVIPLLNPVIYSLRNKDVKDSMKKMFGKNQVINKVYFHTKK
Summary of the method: as §1

Measured: odorant receptor agonist call;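 note: active if original authors judged signal statistically different from baseline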

CC1=NC(C)C(C)S1 (stereo not given)
inactive: OR5K3 (Homo sapiens) | OR5K4 (Homo sapiens) | OR5L1 (Homo sapiens) | OR5L2 (Homo sapiens) | OR5M1 (Homo sapiens) | OR5M1 T295R M301I | OR5M10 (Homo sapiens) | OR5M11 (Homo sapiens) | OR5M3 (Homo sapiens) | OR5M3 N3Y A156T | OR5M8 (Homo sapiens) | OR5M9 (Homo sapiens) | OR5MA L2F C311H | OR5MA L2F Q54H C311H | OR5P2 (Homo sapiens) | OR5P3 (Homo sapiens) | OR5P3 L301R | OR5R1 C122R S128G F184L | OR5T1 (Homo sapiens) | OR5T2 (Homo sapiens)

CSCCC=O
inactive: OR5M3 (Homo sapiens)

CCCCCC(=O)C(C)C(C)=O (stereo not given)
inactive: OR5K3 (Homo sapiens) | OR5K4 (Homo sapiens) | OR5L1 (Homo sapiens) | OR5L2 (Homo sapiens) | OR5M1 (Homo sapiens) | OR5M10 (Homo sapiens) | OR5M11 (Homo sapiens) | OR5M3 (Homo sapiens) | OR5M8 (Homo sapiens) | OR5M9 (Homo sapiens) | OR5P2 (Homo sapiens) | OR5P3 (Homo sapiens) | OR5T1 (Homo sapiens) | OR5T2 (Homo sapiens)
